Assay results as given in ChEMBL document CHEMBL2384906, “Biological activity, design, synthesis and structure activity relationship of some novel derivatives of curcumin containing sulfonamides” (Eur J Med Chem, 2013).
≈ marks a conversion by molar mass, not a printed value. Calls of active or inactive are those of the source. The rule behind the calls is not given here.

Columns and labels:
Pseudomonas aeruginosa [1] = assay: Antimicrobial activity against Pseudomonas aeruginosa ATCC 15499 after 24 hrs by broth micro serial dilution method; assay type: functional
Outline: (§1)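 This was broth microdilution in autoclaved Mueller-Hinton broth. 150 µL of compound per well was serially diluted […], and 50 µL of test organism was added. Plates were incubated 24 h at 37 °C and optical density was read.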

Bacillus cereus [2] = assay: Antimicrobial activity against Bacillus cereus MTCC 7350 assessed as diameter of inhibition zone at 80 uM after 24 hrs by Kirby -Baur disc diffusion method; assay type: functional
Outline: (§2)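 Kirby-Bauer disc diffusion was used. Acetone stocks (160 µM) were serially doubled down to 80, 40 and 20 µM. 4 µL of each went onto 5 mm sterile paper discs, which were dried 30 min at 50 °C. Inoculum was 1.5 × 10⁸ CFU/mL diluted to 3 × 10² CFU/mL, and 50 µL was spread on Mueller-Hinton agar. After 24 h at 37 °C the inhibition-zone diameter was measured. Ciprofloxacin served as positive control.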

Salmonella typhi [3] = assay: Antimicrobial activity against Salmonella typhi ATCC 23564 after 24 hrs by broth micro serial dilution method; assay type: functional
Staphylococcus aureus [4] = assay: Antimicrobial activity against Staphylococcus aureus ATCC 11632 after 24 hrs by broth micro serial dilution method; assay type: functional; outline: as §1
Escherichia coli [5] = assay: Antimicrobial activity against Escherichia coli ATCC 35218 after 24 hrs by broth micro serial dilution method; assay type: functional; outline: as §1
Salmonella typhi [6] = assay: Antimicrobial activity against Salmonella typhi ATCC 23564 assessed as diameter of inhibition zone at 80 uM after 24 hrs by Kirby -Baur disc diffusion method; assay type: functional; settings: for diameter of the inhibition zone (DIZ): Salmonella enterica subsp. enterica serovar Typhi
Escherichia coli [7] = assay: Antimicrobial activity against Escherichia coli ATCC 35218 assessed as diameter of inhibition zone at 80 uM after 24 hrs by Kirby -Baur disc diffusion method; assay type: functional; outline: as §2
Bacillus cereus [8] = assay: Antimicrobial activity against Bacillus cereus MTCC 7350 after 24 hrs by broth micro serial dilution method; assay type: functional; outline: as §1
Pseudomonas aeruginosa [9] = assay: Antimicrobial activity against Pseudomonas aeruginosa ATCC 15499 assessed as diameter of inhibition zone at 80 uM after 24 hrs by Kirby -Baur disc diffusion method; assay type: functional; outline: as §2
Staphylococcus aureus [10] = assay: Antimicrobial activity against Staphylococcus aureus ATCC 11632 assessed as diameter of inhibition zone at 80 uM after 24 hrs by Kirby -Baur disc diffusion method; assay type: functional; outline: as §2
Trichoderma viride [11] = assay: Antifungal activity against Trichoderma viride MTCC 1107 assessed as zone of inhibition at 40 uM after 48 hrs by disc diffusion method; assay type: functional
Outline: (§3)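 Spores from 4-day potato dextrose agar cultures, suspended in sterile water at 1.5 × 10⁵ CFU/mL. 0.2 mL was spread on potato dextrose agar. 5 mm filter-paper discs soaked with test compound were laid on the lawn. Incubation was 48 h at 28 °C, then the inhibition zone was measured in mm. Fluconazole was the positive control and acetone the negative control.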

Aspergillus flavus [12] = assay: Antifungal activity against Aspergillus flavus MTCC 1021 assessed as zone of inhibition at 80 uM after 48 hrs by disc diffusion method; assay type: functional; outline: as §3
Aspergillus flavus [13] = assay: Antifungal activity against Aspergillus flavus MTCC 1021 after 48 hrs; assay type: functional
Curvularia lunata [14] = assay: Antifungal activity against Curvularia lunata MTCC 581 after 48 hrs; assay type: functional; settings: MTCC 581, 48 h
Trichoderma viride [15] = assay: Antifungal activity against Trichoderma viride MTCC 1107 after 48 hrs; assay type: functional; settings: MTCC 1107, 48 h
Aspergillus niger [16] = assay: Antifungal activity against Aspergillus niger MTCC 1108 assessed as zone of inhibition at 80 uM after 48 hrs by disc diffusion method; assay type: functional; outline: as §3
Aspergillus niger [17] = assay: Antifungal activity against Aspergillus niger MTCC 1108 after 48 hrs; assay type: functional
Curvularia lunata [18] = assay: Antifungal activity against Curvularia lunata MTCC 581 assessed as zone of inhibition at 80 uM after 48 hrs by disc diffusion method; assay type: functional; settings: MTCC 581, 48 h, read-out: IZ; outline: as §3
Trichoderma viride [19] = assay: Antifungal activity against Trichoderma viride MTCC 1107 assessed as zone of inhibition at 80 uM after 48 hrs by disc diffusion method; assay type: functional; settings: MTCC 1107, 48 h, read-out: IZ; outline: as §3
Curvularia lunata [20] = assay: Antifungal activity against Curvularia lunata MTCC 581 assessed as zone of inhibition at 40 uM after 48 hrs by disc diffusion method; assay type: functional; outline: as §3
Trichoderma viride [21] = assay: Antifungal activity against Trichoderma viride MTCC 1107 assessed as zone of inhibition at 20 uM after 48 hrs by disc diffusion method; assay type: functional; outline: as §3
Curvularia lunata [22] = assay: Antifungal activity against Curvularia lunata MTCC 581 assessed as zone of inhibition at 20 uM after 48 hrs by disc diffusion method; assay type: functional; outline: as §3
Salmonella typhi [23] = assay: Antimicrobial activity against Salmonella typhi ATCC 23564 assessed as diameter of inhibition zone at 40 uM after 24 hrs by Kirby -Baur disc diffusion method; assay type: functional; settings: Salmonella enterica subsp. enterica serovar Typhi
Salmonella typhi [24] = assay: Antimicrobial activity against Salmonella typhi ATCC 23564 assessed as diameter of inhibition zone at 20 uM after 24 hrs by Kirby -Baur disc diffusion method; assay type: functional; settings: Salmonella enterica subsp. enterica serovar Typhi
HepG2 = assay: Cytotoxicity against human HepG2 cells after 24 hrs by MTT assay; assay type: functional, cell-based
Outline: (§4)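 The MTT assay seeded 5 × 10⁴ cells per well and grew them 24 h in RPMI 1640 with compound at 2.5–200 µM. Medium without cells was the blank and adriamycin the positive control. MTT was added for 4 h at 37 °C, formazan was solubilised, and absorbance was read at 570 nm. IC50 is the concentration that cuts viability 50% against untreated cells.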

Mus musculus = assay: Antiinflammatory activity in mouse assessed as inhibition of carrageenan-induced increase in paw volume at 200 mg/kg administered 1 hr prior to carrageenan challenge measured after 3 hrs relative to control; assay type: functional
Outline: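 Mice were fasted 2 h and placed in groups of five. Controls received saline i.p. Phenylbutazone was given at 100 mg/kg i.p., curcumin at 200 mg/kg i.p., and derivatives at 200 mg/kg. After 1 h, 0.1 mL of 1% carrageenan in saline was injected subplantar into the right hind paw. Paw volume was followed by plethysmometer for 3 h, and % inhibition was calculated as (Vc − Vt)/Vc × 100.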

QG-56 = assay: Cytotoxicity against human QG56 cells after 24 hrs by MTT assay; assay type: functional, cell-based; outline: as §4
HCT-116 = assay: Cytotoxicity against human HCT116 cells after 24 hrs by MTT assay; assay type: functional, cell-based; outline: as §4
HeLa = assay: Cytotoxicity against human HeLa cells after 24 hrs by MTT assay; assay type: functional, cell-based; outline: as §4
[25] = Salmonella enterica, ATCC 23564, 24 h

## Nc1ccc(S(N)(=O)=O)cc1
Pseudomonas aeruginosa [1]
  MIC: inactive
Bacillus cereus [2]
  diameter of the inhibition zone (DIZ): inactive
Salmonella typhi [3]; Salmonella enterica subsp. enterica serovar Typhi
  MIC: inactive
Staphylococcus aureus [4]
  MIC: inactive
Escherichia coli [5]
  MIC: inactive
Salmonella typhi [6]
  diameter of the inhibition zone (DIZ): inactive
Escherichia coli [7]
  diameter of the inhibition zone (DIZ): inactive
Bacillus cereus [8]
  MIC: inactive
Pseudomonas aeruginosa [9]
  diameter of the inhibition zone (DIZ): inactive
Staphylococcus aureus [10]
  diameter of the inhibition zone (DIZ): inactive

## Cc1cc(NS(=O)(=O)c2ccc(N)cc2)no1 [SULFAMETHOXAZOLE]
Pseudomonas aeruginosa [1]
  MIC: inactive
Bacillus cereus [2]
  diameter of the inhibition zone (DIZ): inactive
Salmonella typhi [3]; [25]
  MIC: > 160 µM
Staphylococcus aureus [4]; ATCC 11632, 24 h
  MIC: > 160 µM
Escherichia coli [5]; ATCC 35218, 24 h
  MIC: > 160 µM
Salmonella typhi [6]
  diameter of the inhibition zone (DIZ): inactive
Escherichia coli [7]
  diameter of the inhibition zone (DIZ): inactive
Bacillus cereus [8]
  MIC: inactive
Pseudomonas aeruginosa [9]
  diameter of the inhibition zone (DIZ): inactive
Staphylococcus aureus [10]
  diameter of the inhibition zone (DIZ): inactive

## OC(Cn1cncn1)(Cn1cncn1)c1ccc(F)cc1F [FLUCONAZOLE]
Trichoderma viride [11]; MTCC 1107, 48 h, read-out: IZ
  zone of inhibition at 40 µM: 24 mm
Aspergillus flavus [12]
  inhibition zone (IZ): inactive
Aspergillus flavus [13]; MTCC 1021, 48 h
  MIC: > 80 µM
Curvularia lunata [14]
  MIC: 20 µM (≈ 6.13 µg/mL)
Trichoderma viride [15]
  MIC: 20 µM (≈ 6.13 µg/mL)
Aspergillus niger [16]
  inhibition zone (IZ): inactive
Aspergillus niger [17]
  MIC: inactive
Curvularia lunata [18]
  zone of inhibition at 80 µM: 28 mm
Trichoderma viride [19]
  zone of inhibition at 80 µM: 29 mm
Curvularia lunata [20]; MTCC 581, 48 h, read-out: IZ
  zone of inhibition at 40 µM: 27 mm
Trichoderma viride [21]; MTCC 1107, 48 h, read-out: IZ
  zone of inhibition at 20 µM: 21 mm
Curvularia lunata [22]; MTCC 581, 48 h, read-out: IZ
  zone of inhibition at 20 µM: 24 mm

## COc1cc(/C=C/c2noc(/C=C/c3ccc(O)c(OC)c3)c2/N=N/c2ccc(S(N)(=O)=O)cc2)ccc1O
Salmonella typhi [23]
  diameter of the inhibition zone (DIZ): inactive
Trichoderma viride [11]
  inhibition zone (IZ): inactive
Pseudomonas aeruginosa [1]
  MIC: inactive
Aspergillus flavus [12]
  inhibition zone (IZ): inactive
Salmonella typhi [24]
  diameter of the inhibition zone (DIZ): inactive
HepG2
  IC50: Not Active
Aspergillus flavus [13]
  MIC: inactive
Curvularia lunata [14]
  MIC: > 80 µM
Bacillus cereus [2]
  diameter of the inhibition zone (DIZ): inactive
Trichoderma viride [15]
  MIC: > 80 µM
Aspergillus niger [16]
  inhibition zone (IZ): inactive
Salmonella typhi [3]; [25]
  MIC: > 80 µM
Mus musculus
  inhibition in vivo at 200 mg/kg: 24.1%
Staphylococcus aureus [4]
  MIC: inactive
Aspergillus niger [17]
  MIC: inactive
QG-56
  IC50: Not Active
Curvularia lunata [18]
  zone of inhibition at 80 µM: 9 mm
Trichoderma viride [19]
  zone of inhibition at 80 µM: 11 mm
Escherichia coli [5]
  MIC: inactive
Salmonella typhi [6]; Salmonella enterica, ATCC 23564, 24 h, read-out: DIZ
  zone of inhibition at 80 µM: 11 mm
HCT-116
  IC50: Not Active
Curvularia lunata [20]
  inhibition zone (IZ): inactive
Trichoderma viride [21]
  inhibition zone (IZ): inactive
Escherichia coli [7]
  diameter of the inhibition zone (DIZ): inactive
Curvularia lunata [22]
  inhibition zone (IZ): inactive
Bacillus cereus [8]
  MIC: inactive
Pseudomonas aeruginosa [9]
  diameter of the inhibition zone (DIZ): inactive
HeLa
  IC50: Not Active
Staphylococcus aureus [10]
  diameter of the inhibition zone (DIZ): inactive
